Compounds with a hit are over-represented: about 3% of the library has one in this group of screens.
GRIN3A LBD mod: NR3A (human) ligand-binding domain modulation. 340,000 compounds, 2.5% hits. Tm shift relative to glycine control, % at 25 µM. NR3A LBD differential scanning fluorimetry, Tm shift; 0% = protein alone, 100% = glycine-bound protein;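 active means melting temperature shift of at least 10% of the positive control shift, at one fixed dose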
Hep lipid drop: modulators of hepatic lipid droplet formation | inhibition, % at 6.5 µM | AID 1656 | 240,000 compounds, 0.4% hits | AML12 mouse hepatocytes, oleate lipid droplets, BODIPY imaging;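 active means lipid droplet intensity inhibited by at least 50%, with more than 500 cells counted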
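Assay system: AML12 hepatocytes (mouse); Probe or stimulus: oleic acid at 100 µM to induce lipid droplet formation; Dosing: compound at 6.5 µM only; Schedule: compound with oleate, overnight; Detection: fluorescence imaging, 20x objective, two fields per well; Measure: % inhibition of lipid droplet signal.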
NPR2 activator: GC-B (human) receptor activation. 370,000 compounds, 0.11% hits. HEK293-GC-B cells, CNP EC30, cGMP TR-FRET; 0% at EC30 CNP, 100% saturating CNP. activation, % at 10 µM. P20594;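 active means activation at 10 µM reaching about 35% in either raw or pattern-adjusted values, limit read from the data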
aDG glyco up: increases alpha dystroglycan glycosylation. activation, % at 10 µM. Pro5-aDG cells, alpha-DG glycosylation AlphaScreen (IIH6); 0% Pro5, 100% B10-LARGE cell signal. AID 624168. 360,000 compounds, 0.22% hits;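 active means activation of at least 8% versus controls, or a plate z-score of at least 8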;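 further: Pro5 are CHO cells carrying HIG-tagged alpha-DG that lacks glycosylation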
JMJD2C inh: blocks human GASC-1 demethylase activity; 330,000 compounds, 0.069% hits; GST-JMJD2C(1-420) H3K9me3 demethylation, DELFIA europium; inhibition, % at 2.35 µM; Q9H3R0; AID 2099;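 active means more than half of a compound's replicate wells show inhibition beyond 50%, single wells judged on their own value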;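 further: signal counts dimethyl H3K9 product captured on neutravidin plate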
Target sequence (Q9H3R0 1-420 limits assumed): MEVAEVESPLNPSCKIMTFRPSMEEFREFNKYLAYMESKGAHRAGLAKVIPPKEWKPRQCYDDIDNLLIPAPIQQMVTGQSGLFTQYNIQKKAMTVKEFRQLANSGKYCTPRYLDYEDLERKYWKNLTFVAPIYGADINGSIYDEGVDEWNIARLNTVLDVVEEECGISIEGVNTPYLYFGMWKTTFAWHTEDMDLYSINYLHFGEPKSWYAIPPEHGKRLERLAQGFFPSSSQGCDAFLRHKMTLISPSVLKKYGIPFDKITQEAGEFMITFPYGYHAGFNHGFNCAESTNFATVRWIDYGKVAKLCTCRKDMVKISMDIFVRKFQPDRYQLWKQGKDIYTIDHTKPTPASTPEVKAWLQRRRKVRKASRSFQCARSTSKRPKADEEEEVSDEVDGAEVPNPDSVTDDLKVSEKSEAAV
GC-A act: GC-A (human) enzyme activation; P16066; HEK293 GC-A cells, cGMP TR-FRET, EC30 ANP; 0% at EC30 ANP, 100% saturating ANP; activation, % at 10 µM; 370,000 compounds, 0.14% hits; AID 1671463; in the data active means activation above about 40%
Each line names hits and unclear results; the compound was inactive in the other large screens.

CC(=O)Nc1sc(NC(=O)c2ccccc2)nc1-c1cccs1	GRIN3A LBD mod 18.3 (no result: Hep lipid drop)
Cc1nnc(NC(=O)C(C)Sc2nnc(-c3ccco3)n2C)s1 (stereo unspecified)	none
COc1cc(/C=N/NC(=O)c2ccncc2)ccc1OCC(=O)Nc1ccc(C)c(C)c1	GRIN3A LBD mod 12
O=C(N/N=C/c1c[nH]c2ccccc12)c1ccccc1	GRIN3A LBD mod 18
CC(C)C(=O)N1CCCC1(C)C(=O)Nc1ccc(F)cc1 (stereo unspecified)	none (no result: GRIN3A LBD mod, Hep lipid drop, JMJD2C inh)
O=C(Nc1cc(S(=O)(=O)N2CCCCC2)ccc1Cl)c1ccccc1NS(=O)(=O)c1ccc(F)cc1	GRIN3A LBD mod 20.8
O=C(Nc1ccc(Br)cc1)c1ccc2ncsc2c1	GRIN3A LBD mod 27
O=c1cc2oc3cc(O)c(O)cc3c(-c3ccccc3[N+](=O)[O-])c-2cc1O	JMJD2C inh 57
O=C(Nc1nnc(-c2cccs2)s1)C1CC1	none
Cc1ccc(NC(=O)c2nc[nH]c2C(=O)NC2CCN(C(=O)OC(C)(C)C)CC2)cc1	GRIN3A LBD mod 23 (no result: Hep lipid drop, JMJD2C inh)
O=C(N/N=C/c1c[nH]c2ccccc12)c1cccs1	GRIN3A LBD mod 23
S=C(Nc1ccc(Cl)cc1)OC1CCC12CCC(c1ccccc1)CC2 (stereo unspecified)	none (no result: GRIN3A LBD mod, Hep lipid drop, aDG glyco up, JMJD2C inh)
CC/C(=N\Nc1ccc([N+](=O)[O-])cc1[N+](=O)[O-])c1ccc(O)cc1	GRIN3A LBD mod 18 (no result: Hep lipid drop)
Cc1cccc(-c2nc(Nc3cccc(O)c3)c3ccccc3n2)c1	GRIN3A LBD mod 32.3 (no result: Hep lipid drop)
O=C(N/N=C/c1c[nH]c2ccc(Br)cc12)c1ccc2c(c1)OCO2	GRIN3A LBD mod 31
COc1ccc(NC(=O)O/N=C/c2ccc(Br)cc2)cc1	GRIN3A LBD mod 34
Clc1ccccc1Cn1nnc2c(NCCN3CCOCC3)ncnc21	JMJD2C inh 91
C=CCN1C(=O)[C@@H](CC(=O)NCCCOC)[C@]2(C(=O)OC)CCCCC=C12	none (no result: GRIN3A LBD mod, Hep lipid drop, aDG glyco up, JMJD2C inh)
CCOC(=O)C1=C(CC)OC(N)=C(C#N)C1c1ccc(OC)c(C)c1OC (stereo unspecified)	none
COc1ccccc1OCC(=O)NCCC1=CCCCC1	none
COc1ccccc1-c1noc(CCC(=O)Nc2cccc(C)c2)n1	GRIN3A LBD mod 14 (no result: Hep lipid drop)
CCN(CC)S(=O)(=O)c1cc(C(=O)OCC(=O)Nc2c(F)cccc2F)ccc1F	none
Cc1ccc(NC(=O)Cc2nc(CCl)cs2)cc1	none
COc1ccc(-c2nc(N/N=C(\C)c3ccc(O)cc3)c3ccccc3n2)cc1	GRIN3A LBD mod 12.7
Cc1ccc(NC(=O)Cn2nnc(C(=O)NCc3cccs3)c2N)cc1Cl	GRIN3A LBD mod 16
O=C(N/N=C/c1ccc(Cl)c([N+](=O)[O-])c1)c1ccc2nc[nH]c2c1	GRIN3A LBD mod 13 (no result: Hep lipid drop)
COc1ccc(C(=O)N/N=C/c2ccc(OC)c(COc3ccc(F)cc3F)c2)cc1	GRIN3A LBD mod 15
Cc1onc(-c2c(Cl)cccc2Cl)c1C(=O)Nc1ccc2c(c1)OCCO2	none (no result: Hep lipid drop, JMJD2C inh)
COC(=O)/C(=C/c1c[nH]c2ccccc12)[N+](=O)[O-]	GRIN3A LBD mod 16 (no result: Hep lipid drop)
S=C1NCCC12C(=S)Nc1ccccc12 (stereo unspecified)	none (no result: Hep lipid drop)
Oc1ccc(Nc2nc3ccccc3nc2Nc2ccc(O)cc2)cc1	GRIN3A LBD mod 16.7 (no result: NPR2 activator, GC-A act)
CCc1cccc2c(/C=N/NC(=O)c3cccc(S(=O)(=O)Nc4ccccc4Cl)c3)c[nH]c12	GRIN3A LBD mod 27
c1ccc(CNc2nc(-c3cccs3)nc3ccccc23)cc1	GRIN3A LBD mod 24
CCCCCc1nc2sc3c(c2c(=O)n1NC(=O)c1ccc([N+](=O)[O-])cc1)CC(C)(C)OC3	GRIN3A LBD mod 12
Cc1ccc2c(c1)N(CCC(=O)NCc1cccnc1)C(=O)CO2	none (no result: Hep lipid drop)
Cc1ccc(S(=O)(=O)N2CC(O)CC2C(=O)OCC(=O)c2ccccc2Cl)cc1C (stereo unspecified)	GRIN3A LBD mod 24.5
Cc1ccc(CN2CCCCC(NC(=O)c3ccccc3C)C2=O)cc1 (stereo unspecified)	none (no result: GRIN3A LBD mod, Hep lipid drop, aDG glyco up, JMJD2C inh)
O=C(Nc1ccc(Cl)c(Cl)c1)Nc1ccc(N2CCCC2)c(S(=O)(=O)Nc2ccccc2Cl)c1	GRIN3A LBD mod 30
CCOC(=O)[C@]12CCCCC/C=C\1N(CCc1ccc(Cl)cc1)C(=O)[C@H]2CC(=O)NCc1ccc(OC)c(OC)c1	none (no result: GRIN3A LBD mod, Hep lipid drop, aDG glyco up, JMJD2C inh)
O=C(O)C1CC=CCC1C(=O)Nc1cccc(Cl)c1 (stereo unspecified)	GRIN3A LBD mod 11.4 (no result: Hep lipid drop)
Cc1ccc(Cl)c(Cn2cnc3c(cnn3C(C)(C)C)c2=O)c1F	none (no result: Hep lipid drop)
C[C@H]1CN([C@@H](C)CO)C(=O)Cc2cc(NC(=O)Nc3ccccc3)ccc2O[C@H]1CN(C)Cc1ccccc1	none (no result: Hep lipid drop, JMJD2C inh)
O=C(Nc1ccc2oc(-c3ccccc3)nc2c1)c1cccs1	GRIN3A LBD mod 11
COC(=O)c1ccc(C2c3[nH]c4ccccc4c3C[C@H]3C(=O)N(C4CC4)CC(=O)N23)cc1 (stereo partly specified)	GC-A act 55.0
Cc1ccc(-c2nc3cnccn3c2Nc2ccccc2)o1	NPR2 activator 32 (no result: Hep lipid drop)
N#Cc1ccc2nc(-c3ccc(CN4CCC5(CC4)CNc4ccccc45)cc3)c(-c3ccccc3)nc2c1	none (no result: GRIN3A LBD mod, Hep lipid drop, aDG glyco up, JMJD2C inh)
NC(=O)c1ccsc1NC(=O)COC(=O)c1cc(Cl)ccc1O	GRIN3A LBD mod 19.5 (no result: Hep lipid drop)
Cc1ccccc1Nc1ccc([N+](=O)[O-])cn1	none
Fc1ccc(C2=NN(c3ccccc3)C(c3ccco3)C2)cc1 (stereo unspecified)	none
O=C(CSc1nnc(COc2ccc(Cl)cc2)o1)OC1CCCCC1	GC-A act 76
CC(COc1cccc(Cl)c1)CN1CCC(C(O)(c2ccccc2)c2ccccc2)CC1 (stereo unspecified)	none (no result: GRIN3A LBD mod, Hep lipid drop, aDG glyco up, JMJD2C inh)
CN(CC(=O)Nc1ccc(F)cc1)C(=O)CSc1ncccn1	none (no result: Hep lipid drop)
c1ccc(-c2cc3c(N4CCN(c5ccccc5)CC4)ncnc3s2)cc1	none
COC(=O)/C=C1\SC(=NC(=O)c2cccc([N+](=O)[O-])c2)NC1=O	GRIN3A LBD mod 13
COc1cc(SC)ccc1C(=O)NCCOc1ccc(C)c(C)c1	GRIN3A LBD mod 16
c1ccc(Cn2c(SC3CCCCC3)nnc2-c2cccnc2)cc1	none (no result: GRIN3A LBD mod, Hep lipid drop, aDG glyco up, JMJD2C inh)
O=C(CSc1nnc(-c2cnccn2)n1-c1ccccc1)Nc1ccc2c(c1)OCCO2	none (no result: GRIN3A LBD mod, Hep lipid drop, aDG glyco up, JMJD2C inh)
Cc1noc(-c2ccc(C(F)(F)F)cc2)c1NC(=O)Nc1ccc(Cl)cc1	GRIN3A LBD mod 30

High-throughput results from PubChem BioAssay.
